Experimental data published in ChEMBL document CHEMBL3526099, “Metabolism of triethylenetetramine and 1,12-diamino-3,6,9-triazadodecane by the spermidine/spermine-N(1)-acetyltransferase and thialysine acetyltransferase” (Drug Metab Dispos, 2013).
Values belong to the molecule of their own block, whether it stands above or below them.

Legend:
[1] = biological target: T1, Diamine acetyltransferase 1 (Mus musculus, UniProt P48026); assay: Drug level in mouse primary hepatocytes assessed as SSAT1-mediated compound formation per ug DNA treated with SpmTrien at 100 uM for 4 hrs
[2] = biological target: T2, Diamine acetyltransferase 1 (Homo sapiens, UniProt P21673); assay: Drug level in human HepG2 cells assessed as SSAT1-mediated compound formation treated with SpmTrien at 100 uM for 24 hrs; type: ADME, cell-based; settings: hepg2, 24 h
Target sequence in this assay (P21673 whole entry): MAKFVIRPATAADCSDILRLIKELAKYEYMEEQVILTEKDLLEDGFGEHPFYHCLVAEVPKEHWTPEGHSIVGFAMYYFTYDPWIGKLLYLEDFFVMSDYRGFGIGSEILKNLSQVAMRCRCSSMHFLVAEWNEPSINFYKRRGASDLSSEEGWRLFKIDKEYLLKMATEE

[3] = biological target: T2, Diamine acetyltransferase 1; assay: Drug level in human HepG2 cells assessed as SSAT1-mediated compound formation treated with SpmTrien at 100 uM for 24 hrs in presence of SSAT2 shRNA; type: ADME, cell-based; settings: hepg2, 24 h
How it was run: (§1)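 HepG2 cells were transduced with control, SSAT1 or SSAT2 shRNA lentiviral particles and stable clones selected with puromycin (5 µg/ml) for one week. Cells were plated overnight, then incubated 24 h with 1 mM TETA or 100 µM SpmTrien. Intracellular metabolites were measured. Means ± SD, n=3.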
Target sequence in this assay (P21673 whole entry): as above

[4] = biological target: T1, Diamine acetyltransferase 1; assay: Drug level in mouse primary hepatocytes assessed as SSAT1-mediated compound formation treated with 100 uM SpmTrien for 4 hrs in presence of SSAT2 siRNA; type: ADME, cell-based, Hepatocyte
How it was run: (§2)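 Hepatocytes from SSAT1-KO or wild-type mouse liver were isolated by collagenase perfusion and plated on collagen I in William's E with dexamethasone, FBS and insulin. They were reverse-transfected with control or SSAT2 siRNA (100 nM) for 2 d, then exposed to 1 mM TETA or 100 µM SpmTrien for 4 h. Intracellular metabolites were measured. Means ± SD, n=3.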

[5] = biological target: T2, Diamine acetyltransferase 1; assay: Drug level in human HepG2 cells assessed as SSAT1-mediated compound formation per ug DNA treated with Spm Trien at 100 uM for 24 hrs; type: ADME, cell-based; settings: hepg2, 24 h
Target sequence in this assay (P21673 whole entry): as above

[6] = biological target: T2, Diamine acetyltransferase 1; assay: Drug level in human HepG2 cells assessed as SSAT1-mediated compound formation treated with SpmTrien at 100 uM for 24 hrs pretreated with 50 uM DENSpm for 24 hrs; type: ADME, cell-based; settings: hepg2, 24 h
How it was run: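 HepG2 cells were pretreated for 24 h with 50 µM DENSpm or medium alone, washed, then incubated for 24 h with 1 mM TETA or 100 µM SpmTrien. Intracellular metabolites were measured from cell lysates. Means ± SD, n=3.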
Target sequence in this assay (P21673 whole entry): as above

[7] = biological target: T3, Thialysine N-epsilon-acetyltransferase (Homo sapiens, UniProt Q96F10); assay: Activity of human recombinant SSAT2 assessed as compound formation treated with 1 mM SpmTrien for 50 mins by HPLC analysis; type: ADME
How it was run: (§3)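 SpmTrien (1 mM) incubated with 50-100 ng human recombinant enzyme for 10-50 min at 37 °C in 100 mM Tris-HCl pH 7.8 containing 1 mM acetyl-CoA and 1 mM DTT. The reaction was stopped with sulphosalicylic acid containing diaminoheptane as internal standard, and acetylated products were quantified by HPLC.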

[8] = biological target: T2, Diamine acetyltransferase 1; assay: Activity of human recombinant SSAT1 assessed as compound formation treated with 1 mM SpmTrien for 50 mins by HPLC analysis; type: ADME
How it was run: as §3
Target sequence in this assay (P21673 whole entry): as above

[9] = biological target: Thialysine N-epsilon-acetyltransferase (Mus musculus, UniProt Q6P8J2); assay: Drug level in mouse primary hepatocytes assessed as SSAT2-mediated compound formation per ug DNA treated with TETA at 1 mM for 4 hrs; settings: 1000 µM
[10] = biological target: T3, Thialysine N-epsilon-acetyltransferase; assay: Drug level in human HepG2 cells assessed as SSAT2-mediated compound formation treated with TETA at 1 mM for 24 hrs; type: ADME, cell-based; settings: hepg2, 24 h, 1000 µM
[11] = biological target: T3, Thialysine N-epsilon-acetyltransferase; assay: Drug level in human HepG2 cells assessed as SSAT2-mediated compound formation treated with TETA at 1 mM for 24 hrs in presence of SSAT1 shRNA; type: ADME, cell-based; settings: hepg2, 24 h, 1000 µM
How it was run: as §1

[12] = biological target: T3, Thialysine N-epsilon-acetyltransferase; assay: Drug level in human HepG2 cells assessed as SSAT2-mediated compound formation per ug DNA treated with TETA at 1 mM for 24 hrs; type: ADME, cell-based; settings: hepg2, 24 h, 1000 µM
[13] = biological target: T2, Diamine acetyltransferase 1; assay: Drug level in human HepG2 cells assessed as SSAT1-mediated compound formation treated with TETA at 1 mM for 24 hrs pretreated with 50 uM DENSpm for 24 hrs; settings: hepg2, 24 h, 1000 µM
Target sequence in this assay (P21673 whole entry, looked up): as the sequence (P21673 whole entry) above

[14] = biological target: T2, Diamine acetyltransferase 1; assay: Drug metabolism in human HepG2 cells assessed as SSAT1-mediated (N1-acetyl)-1,12-diamino-3,6,9-triazadodecane formation at 100 uM for 24 hrs in presence of SSAT2 shRNA; type: ADME, cell-based; settings: hepg2, 24 h
How it was run: as §1
Target sequence in this assay (P21673 whole entry): as above

[15] = biological target: T2, Diamine acetyltransferase 1; assay: Drug metabolism in human HepG2 cells assessed as SSAT1-mediated (N1-acetyl)-spermine formation at 100 uM for 24 hrs; type: ADME, cell-based; settings: hepg2, 24 h
[16] = Drug metabolism in SSAT1-knockout mouse primary hepatocytes at 100 uM for 4 hrs; type: ADME, cell-based, Hepatocyte
How it was run: as §2

[17] = tested on: HepG2; assay: Drug metabolism in human HepG2 cells at 100 uM for 24 hrs in presence of SSAT1 shRNA; type: ADME, cell-based; settings: hepg2, 24 h
How it was run: as §1

[18] = biological target: T2, Diamine acetyltransferase 1; assay: Drug metabolism in human HepG2 cells assessed as SSAT1-mediated (N1-acetyl)-1,12-diamino-3,6,9-triazadodecane formation at 100 uM for 24 hrs; type: ADME, cell-based; settings: hepg2, 24 h
[19] = biological target: T1, Diamine acetyltransferase 1; assay: Drug metabolism in mouse primary hepatocytes assessed as SSAT1-mediated (N1-acetyl)-1,12-diamino-3,6,9-triazadodecane formation at 100 uM for 4 hrs in presence of SSAT2 siRNA; type: ADME, cell-based, Hepatocyte
How it was run: as §2

[20] = biological target: T2, Diamine acetyltransferase 1; assay: Drug metabolism in human HepG2 cells assessed as SSAT1-mediated (N1-acetyl)-spermidine formation at 100 uM for 24 hrs; type: ADME, cell-based; settings: hepg2, 24 h

T3 sequence (Q96F10 whole entry): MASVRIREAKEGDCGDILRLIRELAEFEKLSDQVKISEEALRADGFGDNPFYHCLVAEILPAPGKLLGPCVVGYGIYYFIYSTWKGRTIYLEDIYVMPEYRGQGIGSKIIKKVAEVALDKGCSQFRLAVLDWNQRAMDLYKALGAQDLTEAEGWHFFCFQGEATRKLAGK
T1 sequence (P48026 whole entry): as the sequence (P21673 whole entry) above, with V5K, A12S, E32D, L42Q, R119K, T169A counted along it
Sequence of Thialysine N-epsilon-acetyltransferase (Mus musculus, UniProt Q6P8J2) (Q6P8J2 whole entry): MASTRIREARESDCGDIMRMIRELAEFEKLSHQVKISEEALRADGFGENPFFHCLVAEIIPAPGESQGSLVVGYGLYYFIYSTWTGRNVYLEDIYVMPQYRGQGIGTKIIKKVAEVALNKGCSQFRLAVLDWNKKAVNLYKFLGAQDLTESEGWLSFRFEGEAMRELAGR

Drug metabolism [1]: 3.4 pmol/h | Drug metabolism [2]: metabolite_detected | Drug metabolism [3]: metabolite_detected | Drug metabolism [4]: metabolite_detected | Drug metabolism [5]: 0.8 pmol/h | Drug metabolism [6]: metabolite_detected | Drug metabolism [7]: 0.65 nmol | Drug metabolism [8]: 12.8 nmol
SMILES: CC(=O)NCCNCCNCCNCCCN

Drug metabolism [9]: 40 pmol/h | Drug metabolism [10]: metabolite_detected | Drug metabolism [11]: metabolite_detected | Drug metabolism [12]: 10 pmol/h | Drug metabolism [13]: metabolite_detected
SMILES: CC(=O)NCCNCCNCCN

Drug metabolism [2]: metabolite_detected | Drug metabolism [10]: metabolite_detected
SMILES: CC(=O)NCCCNCCCCNCCCN

Drug metabolism [6]: metabolite_detected | Drug metabolism [7]: 1.1 nmol | Drug metabolism [8]: 4.2 nmol
SMILES: CC(=O)NCCCNCCNCCNCCN

Drug metabolism [14]: metabolite_detected | Drug metabolism [15]: metabolite_detected | Drug metabolism [16]: metabolite_not_detected | Drug metabolism [17]: metabolite_not_detected | Drug metabolism [18]: metabolite_detected | Drug metabolism [19]: metabolite_detected | Drug metabolism [20]: metabolite_detected
SMILES: NCCCNCCNCCNCCN

Drug metabolism [2]: metabolite_detected | Drug metabolism [10]: metabolite_detected
SMILES: CC(=O)NCCCNCCCCN
